As a reminder, the IC50 is the concentration at which inhibition is half-maximal.

Activity calls are given as the source filed them. No cut-off for these calls is given here.

Assay [1] can be described thus: Inhibition of protein A binding to horseradish peroxidase-conjugated human IgG in PBS solution by Protein A human IgG competitive ELISA. The procedure, abridged: (§1)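 Plate wells coated overnight at 4 °C with protein A (0.8 ug/well), washed with PBS, and blocked with 2% BSA for 1 h at 37 °C. Compound diluted in PBS or PBS–20% DMSO was added with HRP-conjugated human IgG and incubated 1 h at 37 °C. After washing, bound HRP-IgG was developed with ABTS for 20 min in the dark at room temperature and read at 405 nm. IC50 is the concentration inhibiting 50% binding.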

The nature of assay [2]: Inhibition of protein A binding to horseradish peroxidase-conjugated human IgG in 20% DMSO/PBS solution by Protein A human IgG competitive ELISA. The procedure, abridged: as §1
For orientation: In an ELISA, binding on a coated surface is turned into a signal by an enzyme label.

Assay [3] deals with Mus musculus. Briefly: Reduction of antibody immune complexes in NZB/NZW-F1 mouse systemic lupus erythematosus model at 50 mg/kg, iv administered once weekly starting from week 12 relative to untreated control. It counts as functional, organism-based. Further details: dose 50 mg/kg.
In assay [4] the target is Low affinity immunoglobulin gamma Fc region receptor III-B (Homo sapiens, UniProt O75015). Briefly: Inhibition of heat aggregated human IgG binding to human Fc-gamma-R3b.
Chain of Low affinity immunoglobulin gamma Fc region receptor III-B (O75015 whole entry): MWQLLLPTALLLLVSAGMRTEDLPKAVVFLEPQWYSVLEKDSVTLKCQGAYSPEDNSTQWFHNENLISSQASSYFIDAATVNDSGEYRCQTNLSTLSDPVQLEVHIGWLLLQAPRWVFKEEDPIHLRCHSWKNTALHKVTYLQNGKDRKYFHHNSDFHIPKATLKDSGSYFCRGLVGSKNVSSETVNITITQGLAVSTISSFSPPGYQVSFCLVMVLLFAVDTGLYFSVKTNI
For assay [5], the system named is Mus musculus. Briefly: Reduction of anti-dsDNA antibody levels in NZB/NZW-F1 mouse systemic lupus erythematosus model at 50 mg/kg, iv administered once weekly starting from week 12 relative to untreated control. In kind it is functional. The procedure, abridged:
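NZB/NZW F1 hybrid mice were given 50 mg/kg intravenously once weekly from week 12, against vehicle-treated controls. Serum anti-dsDNA autoantibodies were measured by a literature method, and total IgG was also monitored.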

Assay [6] in a line: Inhibition of protein A binding to heat aggregated human IgG.
In assay [7] the target is T1, Low affinity immunoglobulin gamma Fc region receptor II-a (Homo sapiens, UniProt P12318).
T1 sequence (P12318 whole entry): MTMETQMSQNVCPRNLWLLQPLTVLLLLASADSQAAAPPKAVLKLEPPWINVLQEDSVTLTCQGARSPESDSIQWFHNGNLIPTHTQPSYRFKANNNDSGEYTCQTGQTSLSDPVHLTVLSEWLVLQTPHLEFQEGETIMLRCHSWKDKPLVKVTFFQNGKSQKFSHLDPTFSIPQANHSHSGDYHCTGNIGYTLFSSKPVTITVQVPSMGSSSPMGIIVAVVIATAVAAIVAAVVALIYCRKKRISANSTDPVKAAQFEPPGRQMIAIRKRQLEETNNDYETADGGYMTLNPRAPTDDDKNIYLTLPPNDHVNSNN
Briefly: Inhibition of heat aggregated human IgG binding to human Fc-gamma-R2a.

In assay [8] the test system is Mus musculus. Briefly: Reduction of immune complex deposits in homozygous fas mutant MRL/lpr mouse systemic lupus erythematosus model at 50 mg/kg, iv administered once weekly for 5 consecutive weeks between 18 and 22 weeks by electron microscopy. Further details: dose 50 mg/kg. It counts as functional, organism-based. The method in brief:
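MRL/lpr mice (homozygous fas mutation) received 50 mg/kg or vehicle intravenously once a week for 5 consecutive weeks, between weeks 18 and 22. Mice were then sacrificed, and immune complex deposition in kidney tissue was recorded by electron microscopy.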

Regarding `CN1CCN(c2nc(Nc3ccc(CCNc4nc(NCCO)nc(Nc5cccc(N)c5)n4)cc3)nc(Nc3cccc(N)c3)n2)CC1`, in assay [1] (read-out: IC50), the 50% inhibitory concentration (IC50) came to 59 nM. The same measure, in the same setting: next, `Nc1cccc(Nc2nc(NCCO)nc(NCCc3ccc(Nc4nc(Nc5cccc(N)c5)nc(NC5CCNC5)n4)cc3)n2)c1` (stereo unspecified): 233 nM. On to `CC(Nc1nc(NCCO)nc(Nc2cccc(N)c2)n1)c1ccc(Nc2nc(NCCO)nc(Nc3cccc(N)c3)n2)cc1` (stereo unspecified), for which the half-inhibitory concentration (IC50) entry in assay [1] is listed as “Not Active”. As for `Nc1cccc(Nc2nc(NCCO)nc(NCCc3ccc(Nc4nc(NCCO)nc(Nc5cccc(F)c5)n4)cc3)n2)c1`, the half-inhibitory concentration (IC50) in assay [2] (read-out: IC50) was found to be 209 nM; in assay [1] (read-out: IC50), 382 nM. With `Nc1ccc(CCNc2nc(Nc3ccc(CCNc4nc(NCCO)nc(Nc5cccc(N)c5)n4)cc3)nc(Nc3cccc(N)c3)n2)cc1`, the result in assay [3] and in assay [8] was Active. Further, the IC50 in assay [4] worked out at 57000 nM; in assay [6] it was 83 nM; in assay [7] it was 12000 nM; in assay [1] (read-out: IC50), 54 nM. Also, the “fold change (FC)” value in assay [5] came out at 2. With `Nc1cccc(Nc2nc(NCCO)nc(NCCc3ccc(Nc4nc(NCCc5ccc(O)cc5)nc(Nc5cccc(N)c5)n4)cc3)n2)c1`, the IC50 result in assay [1] was “Not Active”. With `CN(C)c1ccc(CCNc2nc(Nc3ccc(CCNc4nc(NCCO)nc(Nc5cccc(N)c5)n4)cc3)nc(Nc3cccc(N)c3)n2)cc1`, the IC50 in assay [1] (read-out: IC50) was found to be 695 nM. The same measure, in the same setting: next, `Nc1cccc(Nc2nc(NCCO)nc(NCCc3ccc(Nc4nc(NCCc5ccccc5)nc(Nc5cccc(N)c5)n4)cc3)n2)c1`: 449 nM; `Nc1cccc(CCNc2nc(Nc3ccc(CCNc4nc(NCCO)nc(Nc5cccc(N)c5)n4)cc3)nc(Nc3cccc(N)c3)n2)c1`: 119 nM. As to `Nc1cccc(Nc2nc(NCCO)nc(NCCOCCNc3nc(NCCO)nc(Nc4cccc(N)c4)n3)n2)c1`, the results for the half-maximal inhibitory concentration (IC50) in assay [2] (read-out: IC50) and in assay [1] (read-out: IC50) were 5190 nM and 70 nM, respectively. As to `Nc1cccc(Nc2nc(NCCO)nc(Nc3ccc(Nc4nc(NCCO)nc(Nc5cccc(N)c5)n4)cc3)n2)c1`, the half-inhibitory concentration (IC50) in assay [1] (read-out: IC50) came to 157 nM. The same measure, in the same setting: the value for `Nc1cccc(Nc2nc(NCCO)nc(Nc3cccc(Nc4nc(NCCO)nc(Nc5cccc(N)c5)n4)c3)n2)c1` was 293 nM; that for `Nc1cccc(Nc2nc(NCCO)nc(Nc3ccc4c(c3)CCN4c3nc(NCCO)nc(Nc4cccc(N)c4)n3)n2)c1` was 80 nM. Still for that read-out and setting: the value for `Nc1cccc(Nc2nc(NCCO)nc(NCCNc3nc(NCCO)nc(Nc4cccc(N)c4)n3)n2)c1` was 58 nM. As for `NCCNc1nc(NCCO)nc(Nc2ccc(CCNc3nc(NCCO)nc(Nc4cccc(N)c4)n3)cc2)n1`, the IC50 stood at 749 nM in assay [2] (read-out: IC50) and 410 nM in assay [1] (read-out: IC50).

Regarding `Nc1cccc(Nc2nc(NCCO)nc(NCCCCNc3nc(NCCO)nc(Nc4cccc(N)c4)n3)n2)c1`, the half-maximal inhibitory concentration (IC50) in assay [1] (read-out: IC50) was 187 nM. `Nc1cccc(Nc2nc(NCCO)nc(NCCc3ccc(Nc4nc(NCCc5ccc(F)cc5)nc(Nc5cccc(N)c5)n4)cc3)n2)c1`: the 50% inhibitory concentration (IC50) in assay [1] (read-out: IC50) worked out at 531 nM. Regarding `Nc1cccc(Nc2nc(NCCO)nc(NCCc3ccc(Nc4nc(NCCO)nc(Nc5cccc(N)c5)n4)cc3)n2)c1`, the figures for the IC50 in assay [2] (read-out: IC50) and in assay [1] (read-out: IC50) were 144 nM and 84 nM, respectively. Regarding `Nc1cccc(Nc2nc(NCCO)nc(NCCc3ccc(Nc4nc(NCC(O)c5cccc(N)c5)nc(Nc5cccc(N)c5)n4)cc3)n2)c1` (stereo unspecified), in assay [1] (read-out: IC50), the IC50 was 130 nM. In the case of `CS(=O)(=O)c1cccc(Nc2nc(NCCO)nc(Nc3ccc(CCNc4nc(NCCO)nc(Nc5cccc(N)c5)n4)cc3)n2)c1`, the IC50 in assay [2] (read-out: IC50) came to 192 nM; in assay [1] (read-out: IC50), 243 nM. Consider `Nc1cccc(CNc2nc(Nc3ccc(CCNc4nc(NCCO)nc(Nc5cccc(N)c5)n4)cc3)nc(Nc3cccc(N)c3)n2)c1`, for which the IC50 in assay [1] (read-out: IC50) came to 141 nM.

With `Nc1cccc(Nc2nc(NCCO)nc(NCCCNc3nc(NCCO)nc(Nc4cccc(N)c4)n3)n2)c1`, in assay [1] (read-out: IC50), the IC50 turned out to be 56 nM. The same measure, in the same setting: the value for `CC(C)(CNc1nc(NCCO)nc(Nc2cccc(N)c2)n1)CNc1nc(NCCO)nc(Nc2cccc(N)c2)n1` was 41 nM. Take `Nc1cccc(Nc2nc(NCCO)nc(NCCc3ccc(Nc4nc(NCCO)nc(NCCO)n4)cc3)n2)c1`: the IC50 in assay [2] (read-out: IC50) came to 81 nM; in assay [1] (read-out: IC50), 94 nM.

Take `Nc1cccc(Nc2nc(NCCO)nc(NCCc3ccc(Nc4nc(NCCc5ccccc5N)nc(Nc5cccc(N)c5)n4)cc3)n2)c1`: in assay [1] (read-out: IC50), the IC50 is 185 nM. In the case of `Nc1cccc(Nc2nc(NCCO)nc(NCCc3ccc(Nc4nc(NCCO)nc(Nc5ccc(F)cc5)n4)cc3)n2)c1`, the values for the concentration for half-maximal inhibition (IC50) in assay [2] (read-out: IC50) and in assay [1] (read-out: IC50) were 204 nM and 361 nM, respectively. Take `OCCNc1nc(NCCc2ccc(Nc3nc(NCCO)nc(Nc4ccccc4F)n3)cc2)nc(Nc2ccccc2F)n1`: the half-maximal inhibitory concentration (IC50) result in assay [2] and in assay [1] was “Not Active” in each case.

Consider `Nc1cccc(Nc2nc(NCCO)nc(NCCc3cccc(Nc4nc(NCCO)nc(Nc5cccc(N)c5)n4)c3)n2)c1`, for which the half-maximal inhibitory concentration (IC50) entry in assay [1] is given as “Not Active”. In the case of `Nc1cccc(Nc2nc(NCCO)nc(NCCc3ccc(Nc4nc(NCCO)nc(Nc5ccc(Cl)cc5)n4)cc3)n2)c1`, the IC50 in assay [2] (read-out: IC50) was 893 nM; in assay [1] (read-out: IC50), 841 nM. `Nc1cccc(Nc2nc(NCCO)nc(NCCc3ccc(Nc4nc(Nc5cccc(N)c5)nc(Nc5cccc(N)c5)n4)cc3)n2)c1`: in assay [1] (read-out: IC50), the IC50 amounted to 56 nM. Still for that read-out and setting: the value for `CN(C)c1nc(Nc2ccc(CCNc3nc(NCCO)nc(Nc4cccc(N)c4)n3)cc2)nc(Nc2cccc(N)c2)n1` was 89 nM; that for `Nc1cccc(Nc2nc(NCCO)nc(NCC(O)CNc3nc(NCCO)nc(Nc4cccc(N)c4)n3)n2)c1` was 56 nM. On the same count and under the same terms, the value for `Nc1cccc(Nc2nc(NCCO)nc(NCCc3ccc(Nc4nc(NCCc5cccc(O)c5)nc(Nc5cccc(N)c5)n4)cc3)n2)c1` was 118 nM. On the same count and under the same terms, the value for `CN(C)CCNc1nc(Nc2ccc(CCNc3nc(NCCO)nc(Nc4cccc(N)c4)n3)cc2)nc(Nc2cccc(N)c2)n1` was 89 nM. On to `N=C(N)CCNc1nc(NCCO)nc(NCCc2ccc(Nc3nc(NCCO)nc(Nc4cccc(F)c4)n3)cc2)n1`, for which the IC50 result in assay [2] and in assay [1] was “Not Active” throughout.

The values above are taken from ChEMBL document CHEMBL1156811, “2,4,6-trisubstituted triazines as protein a mimetics for the treatment of autoimmune diseases” (J Med Chem, 2010).
